Screens: PubChem BioAssay, several laboratories
Mot1-301 SUMO: yeast Mot1-301 growth rescue at high temperature, primary screen, SUMOylation pathway inhibitor project, S. cerevisiae, ATP luminescence, 38.5C. S. cerevisiae Mot1-301 growth rescue; percent above DMSO median, 100 means doubled. growth rescue, % at 18.8 µM. 320,000 compounds, 1% hits. AID 2716, 2010;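 active = every valid replicate shows activation above 250% relative to neutral control wells; inactive = the rest, any valid replicate at or below 250%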;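 note: OY570 slx delta 5 strain wells were the positive control but not used for scaling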
FID counter: compounds displacing fluorescent DNA intercalator, primary screen, artefact control for HCV NS3 helicase inhibitor project, biochemical, FID fluorescence | 290,000 compounds, 0.17% hits | inhibition, % at 7.9 µM | DNA fluorescent intercalator displacement | AID 1845, 2009; in the data active = inhibition above about 37%;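 note: 0% = vehicle and 100% = reference compound; higher means more ethidium bromide displaced from hairpin DNA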
IMP-1 inhibitor: IMP-1 metallo-beta-lactamase inhibitors, primary screen, biochemical, epi-absorbance readout, Pseudomonas aeruginosa enzyme; metallo-beta-lactamase IMP-1 (Pseudomonas aeruginosa); purified IMP-1, nitrocefin hydrolysis, epi-absorbance fluorescence; inhibition, % at 5.6 µM; 290,000 compounds, 0.45% hits;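 active = inhibition above the mean plus 3 SD of all compounds in the same screening run, cut at about 4.5% in these data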;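 note: 0% = IMP-1 with DMSO and 100% = DMSO wells lacking enzyme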
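System: purified recombinant IMP-1 beta-lactamase. Medium: Zinc- and detergent-supplemented HEPES buffer, pH 7.1. Compound: one 5.6 µM dose […]. Schedule: 15 min preincubation plus 25 min reaction at 25 °C. Technique: Epi-absorbance fluorescence, 480 nm excitation, 530 nm emission.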
VIM-2 inhibitor: VIM-2 metallo-beta-lactamase inhibitors, primary screen, biochemical, epi-absorbance readout, Pseudomonas aeruginosa enzyme; purified VIM-2, nitrocefin hydrolysis, epi-absorbance fluorescence; inhibition, % at 5.6 µM; 290,000 compounds, 0.89% hits; AID 1527, 2009;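 active = inhibition above the mean of all tested compounds plus 3 SD, cutoff set per screening run, cut at about 7.5% in these data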;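 note: red hydrolysis product quenches plate fluorescence so inhibitors raise well fluorescence; 0% = enzyme with DMSO and 100% = DMSO without enzyme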
UBC9 SUMO inh: inhibitors of in vitro SUMOylation cascade, primary screen, biochemical, HTRF, uHTS. SUMO-conjugating enzyme UBC9 (Homo sapiens), P63279. HTRF SUMOylation assay, SAE1/SAE2 + UBC9. inhibition, % at 35 µM. 290,000 compounds, 0.36% hits. AID 2006, 2009; in the data active = inhibition above about 50%, passing the limit was not always enough
Target sequence (P63279 whole entry, looked up): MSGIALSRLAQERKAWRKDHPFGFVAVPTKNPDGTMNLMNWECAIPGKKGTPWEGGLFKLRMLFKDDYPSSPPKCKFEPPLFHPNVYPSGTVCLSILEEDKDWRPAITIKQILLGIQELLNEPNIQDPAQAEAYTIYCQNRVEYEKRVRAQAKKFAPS
NALP1 yeast inh: NALP1 inflammasome inhibitors in reconstituted yeast, colorimetric, S. cerevisiae, triplicate retest; inhibition, % at 10 µM; S. cerevisiae NALP1/ASC/caspase-1 growth, X-gal OD620, 72 h; 280,000 compounds, 0.61% hits; in the data active = inhibition mostly above about 24%, no sharp cut-off; inactive = mostly below about 32%
Mot1 SUMO dose: growth restoration of Mot1-301 yeast on galactose, dose response, SUMO pathway inhibitor project, whole organism, S. cerevisiae, ATP luminescence, cherry-picked samples. growth activity, percent, % at 42 µM. shares compounds with Mot1-301 SUMO. S. cerevisiae Mot1-301 galactose growth, 24 h; -100 = growth of slx-deleted rescue strain. AID 493004, 2010. 2,300 tested, under 10 active;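 active = Signal drops as the depositor expects, and the fitted half-maximal dose is no more than ten times the top valid tested dose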;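 note: more negative values mean stronger growth rescue toward the control strain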
An asterisk follows results filed as active; [ ] = another dose, or the depositor's remark. Sampled rows, rich in hits. Any-hit rate of the full collection: about 2.9%.

For COc1ccc(NC(=O)CN(C)C(=O)CCCSc2nc3ccccc3[nH]2)cc1 the results were Mot1-301 SUMO -22.
For CCn1c(SCC(=O)Nc2nc(-c3ccccc3)cs2)nnc1-c1ccccc1 the results were Mot1-301 SUMO 570*, FID counter -30, IMP-1 inhibitor -2, VIM-2 inhibitor -2, UBC9 SUMO inh -31, NALP1 yeast inh -9 and Mot1 SUMO dose 1.
For COc1ccc(C(C)=O)c2c(O)cccc12 the results were Mot1-301 SUMO -5, FID counter -2, IMP-1 inhibitor 0, VIM-2 inhibitor 0, UBC9 SUMO inh 11 and NALP1 yeast inh 17.
Screening O=C(COc1ccc(Br)cc1Cl)c1ccc[nH]1 returned Mot1-301 SUMO 13, FID counter -7, IMP-1 inhibitor -4, VIM-2 inhibitor -3, UBC9 SUMO inh 4 and NALP1 yeast inh 3.
O=C1CCCCC/C1=N/Nc1ccc(OCc2ccccc2)cc1 was read as Mot1-301 SUMO 168, FID counter -10, IMP-1 inhibitor -3, VIM-2 inhibitor -2, UBC9 SUMO inh 0 and NALP1 yeast inh 1.
For Cc1ccccc1OCc1nc(-c2ccccc2)no1 the results were Mot1-301 SUMO 390*, FID counter -4, IMP-1 inhibitor -3, VIM-2 inhibitor 0, UBC9 SUMO inh -13, NALP1 yeast inh 37 and Mot1 SUMO dose -1.
COc1ccccc1NC(=O)CSc1nc(O)c(Cc2ccccc2)c(=O)[nH]1 was read as Mot1-301 SUMO active, FID counter 5, IMP-1 inhibitor -1, VIM-2 inhibitor -2, UBC9 SUMO inh 18, NALP1 yeast inh 6 and Mot1 SUMO dose 1.
Screening O=C(NN=C1CCC(c2ccccc2)CC1)c1cc2c(s1)CCCC2 (centres undefined) returned Mot1-301 SUMO 292, FID counter -5, IMP-1 inhibitor -4, VIM-2 inhibitor -3, UBC9 SUMO inh -8 and NALP1 yeast inh 16.
`COc1ccc(N2CCN(C(c3cccs3)C(C)NS(C)(=O)=O)CC2)cc1` (centres undefined) gave Mot1-301 SUMO 379*, FID counter -7, IMP-1 inhibitor -4, VIM-2 inhibitor -5, UBC9 SUMO inh 10, NALP1 yeast inh 17 and Mot1 SUMO dose 1.
`CC(C)(C)C(=O)NC1CCN(CC(=O)Nc2ccc3c(c2)OCO3)CC1` gave Mot1-301 SUMO 490*, FID counter -7, IMP-1 inhibitor -2, VIM-2 inhibitor -1, UBC9 SUMO inh 9, NALP1 yeast inh 22 and Mot1 SUMO dose 0.
`COc1ccc(-c2cc(C(F)(F)F)nc(N3CCCCCC3)n2)cc1` gave Mot1-301 SUMO 199, FID counter 4, IMP-1 inhibitor -3, VIM-2 inhibitor -2, UBC9 SUMO inh -23 and NALP1 yeast inh 15.
`C=CCC1(N(C(C)=O)c2ccccc2C)CCCCC1` gave Mot1-301 SUMO 3, FID counter 4, IMP-1 inhibitor 0, VIM-2 inhibitor 0, UBC9 SUMO inh -12 and NALP1 yeast inh 4.
CCOC(=O)C1C(=O)NC(SCC(=O)Nc2nccs2)=C(C#N)C1c1ccccc1OCC (centres undefined) was read as Mot1-301 SUMO 633*, FID counter -19, IMP-1 inhibitor 1, VIM-2 inhibitor -2, UBC9 SUMO inh 8, NALP1 yeast inh -5 and Mot1 SUMO dose 0.
Screening CN(C(=O)COc1cc(=O)n(C)c2ccccc12)c1ccc(Cl)cc1 returned Mot1-301 SUMO 447*, FID counter -10, IMP-1 inhibitor -1, VIM-2 inhibitor 0, UBC9 SUMO inh 21, NALP1 yeast inh -35 and Mot1 SUMO dose 0.
